One test addresses T1, Ephrin type-B receptor 4 (Homo sapiens, UniProt P54760).
T1 sequence (P54760 whole entry): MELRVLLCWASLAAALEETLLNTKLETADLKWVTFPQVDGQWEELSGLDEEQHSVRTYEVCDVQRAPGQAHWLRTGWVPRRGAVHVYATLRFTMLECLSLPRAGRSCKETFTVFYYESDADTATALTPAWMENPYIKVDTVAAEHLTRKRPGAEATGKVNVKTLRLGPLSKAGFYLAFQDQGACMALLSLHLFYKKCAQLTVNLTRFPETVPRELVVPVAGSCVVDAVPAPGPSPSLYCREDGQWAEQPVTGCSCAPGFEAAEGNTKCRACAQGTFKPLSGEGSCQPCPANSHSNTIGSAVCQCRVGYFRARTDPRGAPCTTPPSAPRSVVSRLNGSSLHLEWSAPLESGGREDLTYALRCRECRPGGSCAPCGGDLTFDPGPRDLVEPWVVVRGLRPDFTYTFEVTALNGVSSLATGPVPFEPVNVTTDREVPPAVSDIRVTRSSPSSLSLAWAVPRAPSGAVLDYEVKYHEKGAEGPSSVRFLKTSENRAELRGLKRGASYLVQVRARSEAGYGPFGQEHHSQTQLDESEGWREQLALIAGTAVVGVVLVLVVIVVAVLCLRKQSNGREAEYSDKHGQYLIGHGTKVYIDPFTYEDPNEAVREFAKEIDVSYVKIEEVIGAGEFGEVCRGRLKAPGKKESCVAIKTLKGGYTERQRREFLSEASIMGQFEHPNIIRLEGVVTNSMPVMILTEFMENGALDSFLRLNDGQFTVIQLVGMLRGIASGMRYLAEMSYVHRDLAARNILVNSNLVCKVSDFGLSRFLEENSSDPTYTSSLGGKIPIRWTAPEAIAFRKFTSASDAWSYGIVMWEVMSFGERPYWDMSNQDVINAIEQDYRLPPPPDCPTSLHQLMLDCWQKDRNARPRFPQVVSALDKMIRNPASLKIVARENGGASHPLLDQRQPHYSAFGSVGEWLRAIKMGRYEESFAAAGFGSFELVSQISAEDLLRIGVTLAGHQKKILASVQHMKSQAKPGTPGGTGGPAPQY
As to the kind of experiment: Inhibition of recombinant EPHB4. A digest of the protocol: (§1)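 Purified recombinant kinase, 50 µL reaction. 1 µM [γ-33P]-ATP with substrate; compound added in 10% DMSO. Tested over several concentrations; IC50 in g/mL.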

The target of another test is Focal adhesion kinase 1 (Homo sapiens, UniProt Q05397). In words: Inhibition of recombinant FAK. The gist of the method: as §1
Chain of Focal adhesion kinase 1 (Q05397 whole entry): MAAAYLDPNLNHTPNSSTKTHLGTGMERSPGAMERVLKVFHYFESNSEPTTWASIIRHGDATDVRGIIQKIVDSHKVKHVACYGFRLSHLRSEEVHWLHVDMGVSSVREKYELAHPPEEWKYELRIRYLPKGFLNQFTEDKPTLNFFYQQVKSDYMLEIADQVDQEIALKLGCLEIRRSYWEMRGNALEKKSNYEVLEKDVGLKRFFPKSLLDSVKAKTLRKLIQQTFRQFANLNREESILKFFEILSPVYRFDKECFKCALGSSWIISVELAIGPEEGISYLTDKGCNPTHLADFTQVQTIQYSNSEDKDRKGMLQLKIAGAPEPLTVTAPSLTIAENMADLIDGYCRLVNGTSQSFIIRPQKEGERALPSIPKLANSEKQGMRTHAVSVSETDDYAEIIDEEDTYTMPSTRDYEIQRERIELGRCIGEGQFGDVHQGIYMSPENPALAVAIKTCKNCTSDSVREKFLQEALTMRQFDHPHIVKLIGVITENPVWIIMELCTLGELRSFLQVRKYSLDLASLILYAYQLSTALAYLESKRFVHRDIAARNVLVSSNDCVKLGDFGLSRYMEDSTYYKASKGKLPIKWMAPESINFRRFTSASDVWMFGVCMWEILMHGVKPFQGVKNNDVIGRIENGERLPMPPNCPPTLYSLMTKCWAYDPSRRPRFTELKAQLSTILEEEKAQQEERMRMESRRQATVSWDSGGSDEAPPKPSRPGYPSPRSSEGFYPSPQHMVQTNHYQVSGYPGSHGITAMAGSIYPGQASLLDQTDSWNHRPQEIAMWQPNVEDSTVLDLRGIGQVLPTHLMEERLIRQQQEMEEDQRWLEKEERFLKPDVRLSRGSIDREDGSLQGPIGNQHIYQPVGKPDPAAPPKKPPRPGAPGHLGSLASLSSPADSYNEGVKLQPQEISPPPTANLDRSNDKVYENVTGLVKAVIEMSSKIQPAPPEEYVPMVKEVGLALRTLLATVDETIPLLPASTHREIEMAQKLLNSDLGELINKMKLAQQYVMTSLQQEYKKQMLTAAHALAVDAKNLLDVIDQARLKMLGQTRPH
For test [1], the target named is Proto-oncogene tyrosine-protein kinase Src (Homo sapiens, UniProt P12931). As to the kind of experiment: Inhibition of recombinant SRC. The settings on record: read-out: IC50 (converted). The gist of the method: as §1
Chain of Proto-oncogene tyrosine-protein kinase Src (P12931 2-536 limits assumed): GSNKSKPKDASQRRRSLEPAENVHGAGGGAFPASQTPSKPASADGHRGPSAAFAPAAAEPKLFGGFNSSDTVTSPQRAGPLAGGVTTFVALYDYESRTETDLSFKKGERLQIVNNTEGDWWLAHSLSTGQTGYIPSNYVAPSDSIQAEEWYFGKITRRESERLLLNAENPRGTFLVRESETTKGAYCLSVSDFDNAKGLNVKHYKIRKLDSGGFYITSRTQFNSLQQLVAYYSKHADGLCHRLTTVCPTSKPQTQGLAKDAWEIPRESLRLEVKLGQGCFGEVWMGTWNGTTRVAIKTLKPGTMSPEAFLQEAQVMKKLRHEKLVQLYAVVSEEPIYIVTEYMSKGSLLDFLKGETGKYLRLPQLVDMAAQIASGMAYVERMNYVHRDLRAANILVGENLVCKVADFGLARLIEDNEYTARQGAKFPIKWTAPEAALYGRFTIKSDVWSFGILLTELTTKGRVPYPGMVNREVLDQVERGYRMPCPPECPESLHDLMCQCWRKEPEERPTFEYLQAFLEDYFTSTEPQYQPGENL
For test [2], the target named is Vascular endothelial growth factor receptor 2 (Homo sapiens, UniProt P35968). As to the kind of experiment: Inhibition of recombinant VEGFR2. A digest of the protocol:
as §1

For a further test, the target named is Insulin receptor (Homo sapiens, UniProt P06213). As to the kind of experiment: Inhibition of recombinant INSR. The settings on record: read-out: IC50 (converted).
The target of test [3] is Platelet-derived growth factor receptor beta (Homo sapiens, UniProt P09619). In words: Inhibition of recombinant PDGFRbeta.
Chain of Platelet-derived growth factor receptor beta (P09619 whole entry): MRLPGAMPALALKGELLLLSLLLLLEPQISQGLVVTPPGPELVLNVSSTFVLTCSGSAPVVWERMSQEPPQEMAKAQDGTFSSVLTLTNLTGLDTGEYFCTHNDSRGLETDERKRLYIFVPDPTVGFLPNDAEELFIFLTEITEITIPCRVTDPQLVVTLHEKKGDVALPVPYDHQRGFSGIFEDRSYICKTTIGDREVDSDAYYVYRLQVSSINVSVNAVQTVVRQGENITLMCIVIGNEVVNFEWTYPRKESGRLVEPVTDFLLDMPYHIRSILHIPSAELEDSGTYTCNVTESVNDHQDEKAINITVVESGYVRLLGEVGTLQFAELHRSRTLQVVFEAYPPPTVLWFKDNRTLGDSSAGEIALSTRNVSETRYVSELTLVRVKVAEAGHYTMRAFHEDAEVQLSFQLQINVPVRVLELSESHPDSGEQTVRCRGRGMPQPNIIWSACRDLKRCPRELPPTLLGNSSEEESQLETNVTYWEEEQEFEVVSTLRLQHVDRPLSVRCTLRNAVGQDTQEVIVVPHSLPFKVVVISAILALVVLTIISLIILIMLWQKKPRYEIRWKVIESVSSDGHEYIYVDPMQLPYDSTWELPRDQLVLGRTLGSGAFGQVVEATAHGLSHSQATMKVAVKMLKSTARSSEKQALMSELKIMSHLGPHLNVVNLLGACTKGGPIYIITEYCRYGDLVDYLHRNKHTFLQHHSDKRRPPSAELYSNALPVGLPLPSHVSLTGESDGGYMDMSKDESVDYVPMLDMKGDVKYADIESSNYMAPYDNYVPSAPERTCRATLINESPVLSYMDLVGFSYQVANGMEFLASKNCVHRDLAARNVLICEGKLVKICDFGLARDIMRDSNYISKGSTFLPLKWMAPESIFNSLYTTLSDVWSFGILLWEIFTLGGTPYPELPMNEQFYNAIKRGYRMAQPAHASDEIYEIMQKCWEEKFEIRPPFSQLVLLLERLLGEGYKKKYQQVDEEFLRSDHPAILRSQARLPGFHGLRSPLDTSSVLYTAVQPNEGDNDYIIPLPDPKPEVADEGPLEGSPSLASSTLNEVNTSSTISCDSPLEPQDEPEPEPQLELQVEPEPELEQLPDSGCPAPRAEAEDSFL
Test [4] has as its target Serine/threonine-protein kinase PLK1 (Homo sapiens, UniProt P53350). As to the kind of experiment: Inhibition of recombinant PLK1. The gist of the method:
as §1

In test [5] the target is Casein kinase II subunit alpha (Homo sapiens, UniProt P68400). In words: Inhibition of recombinant CK2alpha1. The gist of the method:
as §1

For test [6], the system named is L5178Y. As to the kind of experiment: Cytotoxicity against mouse L5178Y cells at 10 ug/ml by MTT assay. Format: functional. (Formazan colour is commonly taken as a measure of viable cells.)
The target of test [7] is T2, Aurora kinase B (Homo sapiens, UniProt Q96GD4). As to the kind of experiment: Inhibition of recombinant Aurora B. A digest of the protocol:
as §1

Test [8] concerns the target Serine/threonine-protein kinase B-raf (Homo sapiens, UniProt P15056, V600E). In words: Inhibition of recombinant B-RAF-V600E mutant. The settings on record: read-out: IC50 (converted). A digest of the protocol:
as §1

The target in test [9] is Cyclin-dependent kinase 2 (Homo sapiens, UniProt P24941). In words: Inhibition of recombinant CDK2/CycA. The gist of the method: as §1
Test [10] deals with Cyclin-dependent kinase 4/cyclin D1 (Homo sapiens, UniProt P11802+P24385). In words: (§2) Inhibition of recombinant CDK4/CycD1. A digest of the protocol: as §1
For test [11], the target named is Mitogen-activated protein kinase kinase kinase 8 (Homo sapiens, UniProt P41279). As to the kind of experiment: Inhibition of recombinant COT.
Test [12] concerns the target T3, Serine/threonine-protein kinase PLK4 (Homo sapiens, UniProt O00444).
T3 sequence (O00444 whole entry): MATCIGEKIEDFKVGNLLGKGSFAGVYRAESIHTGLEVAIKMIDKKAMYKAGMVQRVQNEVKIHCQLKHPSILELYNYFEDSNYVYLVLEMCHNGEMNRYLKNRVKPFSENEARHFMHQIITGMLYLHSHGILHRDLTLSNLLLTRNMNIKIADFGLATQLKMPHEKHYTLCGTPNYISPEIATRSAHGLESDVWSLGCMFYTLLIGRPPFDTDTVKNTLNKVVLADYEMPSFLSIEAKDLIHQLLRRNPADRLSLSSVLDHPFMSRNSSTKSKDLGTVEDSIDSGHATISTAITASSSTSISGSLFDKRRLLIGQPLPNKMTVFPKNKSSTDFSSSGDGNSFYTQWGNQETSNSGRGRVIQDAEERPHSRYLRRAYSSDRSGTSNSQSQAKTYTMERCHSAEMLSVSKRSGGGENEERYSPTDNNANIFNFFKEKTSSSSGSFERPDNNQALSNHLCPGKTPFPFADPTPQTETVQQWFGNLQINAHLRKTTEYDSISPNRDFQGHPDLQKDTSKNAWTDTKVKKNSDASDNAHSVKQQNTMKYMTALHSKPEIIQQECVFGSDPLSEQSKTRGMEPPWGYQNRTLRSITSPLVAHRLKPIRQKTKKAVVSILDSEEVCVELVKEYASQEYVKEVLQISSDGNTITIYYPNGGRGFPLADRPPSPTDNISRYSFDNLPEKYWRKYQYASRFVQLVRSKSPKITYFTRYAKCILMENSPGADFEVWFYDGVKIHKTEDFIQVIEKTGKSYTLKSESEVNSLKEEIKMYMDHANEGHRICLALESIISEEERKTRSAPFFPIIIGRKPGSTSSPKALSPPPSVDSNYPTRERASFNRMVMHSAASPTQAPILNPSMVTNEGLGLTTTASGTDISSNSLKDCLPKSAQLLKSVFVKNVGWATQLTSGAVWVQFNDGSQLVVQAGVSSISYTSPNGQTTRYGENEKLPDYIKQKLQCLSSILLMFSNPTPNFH
As to the kind of experiment: Inhibition of recombinant SAK.

Test [13] addresses T2, Aurora kinase B. As to the kind of experiment: Inhibition of recombinant Aurora B phosphorylation in human HT29 cells. Format: cell-based, HT-29. A digest of the protocol:
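HT29 cells pretreated 90 min with 10 µM staurosporine, then compound 90 min at 37 °C, then calyculin A 30 min. Lysates captured on antibody-coated plates; phospho-histone H3 detected with anti-P-His H3 as the Aurora B read-out.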

Test [14] relates to L5178Y. As to the kind of experiment: Cytotoxicity against mouse L5178Y cells by MTT assay. It is filed as functional, cell-based. The gist of the method: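 Mouse L5178Y lymphoma cells; MTT microculture tetrazolium read-out, relative to untreated controls. Vehicle controls with 0.1% EGMME/DMSO. Triplicate wells, experiment repeated three times.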
Test [15] addresses Cyclin-dependent kinase 4/cyclin D1 (Homo sapiens, UniProt P11802). The description is as §2. The gist of the method:
as §1

Values after ≈ are worked out from the molar mass of the structure shown.

In general, EC50 refers to the concentration that produces a half-maximal response.

T2 sequence (Q96GD4 whole entry): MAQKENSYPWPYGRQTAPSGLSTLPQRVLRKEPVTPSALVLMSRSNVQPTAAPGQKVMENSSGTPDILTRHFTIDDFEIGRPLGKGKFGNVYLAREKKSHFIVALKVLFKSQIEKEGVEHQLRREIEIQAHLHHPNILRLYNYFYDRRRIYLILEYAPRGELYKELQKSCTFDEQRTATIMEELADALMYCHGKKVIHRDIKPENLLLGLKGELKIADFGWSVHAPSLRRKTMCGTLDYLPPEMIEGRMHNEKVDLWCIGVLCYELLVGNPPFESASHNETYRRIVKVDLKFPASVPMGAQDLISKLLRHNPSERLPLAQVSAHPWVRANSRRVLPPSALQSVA
Chain of Casein kinase II subunit alpha (P68400 whole entry): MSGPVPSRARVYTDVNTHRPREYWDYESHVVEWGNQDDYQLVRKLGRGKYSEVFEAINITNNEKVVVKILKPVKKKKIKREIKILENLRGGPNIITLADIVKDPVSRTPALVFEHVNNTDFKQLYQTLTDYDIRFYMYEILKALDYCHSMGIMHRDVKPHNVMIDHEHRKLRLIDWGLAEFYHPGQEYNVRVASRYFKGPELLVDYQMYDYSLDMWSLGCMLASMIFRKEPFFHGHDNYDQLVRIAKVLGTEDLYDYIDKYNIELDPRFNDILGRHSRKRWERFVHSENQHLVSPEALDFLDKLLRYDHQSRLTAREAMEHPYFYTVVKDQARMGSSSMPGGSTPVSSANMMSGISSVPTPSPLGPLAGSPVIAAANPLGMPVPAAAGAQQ
Chain of Serine/threonine-protein kinase B-raf (P15056 2-766 V600E limits assumed): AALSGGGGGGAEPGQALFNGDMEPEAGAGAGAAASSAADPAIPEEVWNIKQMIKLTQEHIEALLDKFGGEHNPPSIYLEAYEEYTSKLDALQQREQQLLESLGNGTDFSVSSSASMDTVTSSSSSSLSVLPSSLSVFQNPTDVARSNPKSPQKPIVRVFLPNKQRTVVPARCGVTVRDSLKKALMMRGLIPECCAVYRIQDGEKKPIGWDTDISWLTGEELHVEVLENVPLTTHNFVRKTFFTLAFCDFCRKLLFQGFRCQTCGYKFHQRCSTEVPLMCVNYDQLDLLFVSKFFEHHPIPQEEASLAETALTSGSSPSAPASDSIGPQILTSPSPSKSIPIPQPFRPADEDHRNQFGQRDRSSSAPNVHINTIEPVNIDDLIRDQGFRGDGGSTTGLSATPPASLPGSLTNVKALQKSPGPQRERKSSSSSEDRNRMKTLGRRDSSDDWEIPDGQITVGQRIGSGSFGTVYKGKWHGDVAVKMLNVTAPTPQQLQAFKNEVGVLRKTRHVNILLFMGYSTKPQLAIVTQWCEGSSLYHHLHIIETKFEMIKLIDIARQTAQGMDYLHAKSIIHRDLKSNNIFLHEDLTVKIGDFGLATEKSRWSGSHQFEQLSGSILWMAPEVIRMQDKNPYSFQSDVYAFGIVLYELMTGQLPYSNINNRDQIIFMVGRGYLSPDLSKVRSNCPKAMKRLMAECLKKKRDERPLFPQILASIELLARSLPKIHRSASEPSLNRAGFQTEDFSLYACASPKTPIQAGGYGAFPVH
Chain of Serine/threonine-protein kinase PLK1 (P53350 whole entry): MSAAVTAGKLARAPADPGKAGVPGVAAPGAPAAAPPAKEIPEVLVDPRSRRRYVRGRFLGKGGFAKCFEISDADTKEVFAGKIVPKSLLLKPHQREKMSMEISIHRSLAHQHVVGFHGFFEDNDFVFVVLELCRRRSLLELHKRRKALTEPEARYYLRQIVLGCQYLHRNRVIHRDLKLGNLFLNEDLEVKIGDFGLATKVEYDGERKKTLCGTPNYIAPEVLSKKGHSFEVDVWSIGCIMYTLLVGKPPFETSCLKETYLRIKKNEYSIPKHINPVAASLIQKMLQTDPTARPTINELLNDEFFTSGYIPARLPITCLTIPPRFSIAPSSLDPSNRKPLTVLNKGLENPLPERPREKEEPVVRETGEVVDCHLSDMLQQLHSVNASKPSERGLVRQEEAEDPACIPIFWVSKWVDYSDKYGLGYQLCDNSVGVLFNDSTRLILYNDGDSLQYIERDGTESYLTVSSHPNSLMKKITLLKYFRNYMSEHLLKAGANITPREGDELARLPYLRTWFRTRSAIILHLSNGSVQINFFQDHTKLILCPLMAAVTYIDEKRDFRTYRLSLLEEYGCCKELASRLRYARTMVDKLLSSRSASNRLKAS

For the compound `COc1cc(O)c(C(=O)O)c(C2=C(C)C[C@@H](O)C2=O)c1` [ALTERNARIENONIC ACID], the IC50 is over 1 ×10⁻⁵ g/ml on Ephrin type-B receptor 4; over 1 ×10⁻⁵ g/ml at Focal adhesion kinase 1; 16.5 µM in [1]; 18.3 µM in test [2] (read-out: IC50 (converted)); 29.1 µM at Insulin receptor; over 1 ×10⁻⁵ g/ml in test [3]. For the same compound, the IC50 in test [4] was over 1 ×10⁻⁵ g/ml; in [5], over 1 ×10⁻⁵ g/ml; on Aurora kinase B [7] (read-out: IC50 (converted)), 10.8 µM; in [8], 32.3 µM; in [9] it was over 1 ×10⁻⁵ g/ml; in [10], over 1 ×10⁻⁵ g/ml. Besides, the IC50 in test [11] was over 1 ×10⁻⁵ g/ml; in [12] (read-out: IC50 (converted)), 8.98 µM. The Activity with L5178Y [6] is listed as 101.2%.

Turning to `Cc1cc(O)cc2oc(=O)c3c(O)cc(O)cc3c12` [ALTERNARIOL], the IC50 on Ephrin type-B receptor 4 is over 1 ×10⁻⁵ g/ml; at Focal adhesion kinase 1 (read-out: IC50 (converted)), 9.29 µM; in test [1], 17 µM; in test [2] it was 9.2 ×10⁻⁷ g/ml; in [3], 8.9 ×10⁻⁷ g/ml; in test [4] (read-out: IC50 (converted)) it was 26.7 µM. Besides, the IC50 in test [5] (read-out: IC50 (converted)) was 7.75 µM; at Aurora kinase B [13], 3.87 µM; at Aurora kinase B [7], 4.2 ×10⁻⁷ g/ml; in test [8] it was 6.2 µM; in [9] (read-out: IC50 (converted)), 12.8 µM; in test [15], 9.29 µM. Moreover, the IC50 in test [11] (read-out: IC50 (converted)) was 31 µM; in test [12], 9.6 ×10⁻⁷ g/ml. Moreover, in the test with L5178Y [14], a half-maximal response (EC50) required 1.7 µg/mL (≈ 6.58 µM). This compound also registered an Activity in the test with L5178Y [6] of 3.7%.

The values are drawn from ChEMBL document CHEMBL1157406, “Cytotoxic metabolites from the fungal endophyte Alternaria sp. and their subsequent detection in its host plant Polygonum senegalense” (J Nat Prod, 2008).
